Screening data (PubChem)
M5 PAM: positive allosteric modulators of human muscarinic M5 receptor; AID 624038; actives 0.3% (n = 360,000); P08912; activation, % at 3 µM; CHO-K1 hM5, Fluo-8 calcium, ACh EC20 PAM; 0% = ACh EC20, 100% = ACh EC100;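 active = activation above the run cutoff, the mean activation of all test compounds plus 3 SD, cut at about 18% in these data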
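Measured by: Fluo-8 calcium fluorescence; material: human M5 receptor in CHO-K1 cells; schedule: Post-acetylcholine fluorescence recording 140 s; benchmarks: low control EC20 acetylcholine (0%), high control EC100 acetylcholine (100%); read-out: Max/basal fluorescence ratio as % of EC20–EC100 ACh window; compound: single dose, 3 µM nominal final test concentration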
CHRM1 agonist: human M1 muscarinic receptor agonism; P11229; AID 588814; actives 0.33% (n = 360,000); CHO-K1 hM1, Fluo-8 calcium fluorescence, agonist mode; 0% DMSO, 100% acetylcholine EC100; activation, % at 3 µM;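 active = activation above the run's mean compound activation plus 3 SD, cut at about 16% in these data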;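 note: peak over basal fluorescence ratio within a 140 s kinetic read after compound addition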
Target sequence (P11229 whole entry, looked up): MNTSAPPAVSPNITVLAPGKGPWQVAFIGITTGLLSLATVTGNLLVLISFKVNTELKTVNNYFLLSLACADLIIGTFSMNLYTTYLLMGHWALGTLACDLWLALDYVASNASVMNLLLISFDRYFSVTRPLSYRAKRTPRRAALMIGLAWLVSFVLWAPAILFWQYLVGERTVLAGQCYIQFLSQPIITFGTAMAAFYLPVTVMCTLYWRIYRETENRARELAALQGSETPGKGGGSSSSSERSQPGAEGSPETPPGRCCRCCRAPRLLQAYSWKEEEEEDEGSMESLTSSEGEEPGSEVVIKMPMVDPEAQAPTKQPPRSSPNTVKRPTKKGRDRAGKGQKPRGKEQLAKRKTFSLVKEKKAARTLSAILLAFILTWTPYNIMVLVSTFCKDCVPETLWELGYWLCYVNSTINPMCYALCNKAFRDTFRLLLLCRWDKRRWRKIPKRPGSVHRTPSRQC
M1 PAM: potentiates human M1 receptor response to acetylcholine; CHO-K1 hM1, Fluo-8 calcium fluorescence, ACh EC20; 0% = ACh EC20, 100% = maximal ACh; activation, % at 3 µM; AID 588819; actives 0.088% (n = 360,000); in the data active = activation above about 19%, passing the limit was not always enough
M5 antag: antagonists of human muscarinic M5 receptor (CHRM5) | inhibition, % at 3 µM | P08912 | actives 0.59% (n = 360,000) | CHO-hM5 cells, Fluo-8 calcium fluorescence, ACh EC80 | AID 624040;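 active = inhibition above a per-plate cutoff, the mean of that plate's test compounds plus 3 SD, cut at about 27% in these data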
M1 antag: human CHRM1 antagonism. CHO-K1 hM1, Fluo-8 calcium fluorescence, ACh EC80 antagonist. AID 588852. actives 1.3% (n = 360,000). inhibition, % at 3 µM;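 active = percent inhibition above its own plate's cutoff, namely the mean of that plate's compound wells plus 3 SD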;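 note: peak over basal fluorescence ratio during 140 s after agonist addition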
M5 ag: agonists of human muscarinic M5 receptor (CHRM5); activation, % at 3 µM; P08912; CHO-K1 hM5 cells, Fluo-8 calcium fluorescence; 0% DMSO wells, 100% maximal acetylcholine response; actives 0.19% (n = 360,000);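 active = activation above the run's mean over test compounds plus 3 SD, cut at about 23% in these data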;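 note: signal is peak over basal fluorescence ratio across the kinetic read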
Each line names hits and unclear results; the compound was inactive in the other large screens. This is a sample that favours compounds with a hit; in the whole collection about 2% have one here.

CCC(=O)N1CCc2cc(Br)cc(S(=O)(=O)N(C)c3ccc(OC)cc3)c21	none
COC(=O)c1cc(NC(=S)NCc2ccc(Cl)cc2)cc(C(=O)OC)c1	M5 antag 29
CCN(CC)CCn1c2c(c(SCC(=O)Nc3ccc(C)c(F)c3)nc1=O)CCCC2	M1 antag 50
O=C1NC(=S)N/C1=C/c1cccc2ccccc12	none
Cc1c(NC(=O)Nc2cccc(Cl)c2)c(=O)n(-c2ccccc2)n1C	none
Cn1nc(C(F)(F)F)c(C(=O)Nc2ccc(F)cc2F)c1Sc1cccc(C(F)(F)F)c1	M1 antag 34
COc1ccc(CN2CCCC(C(=O)c3ccc(SC)cc3)C2)cc1Cn1cccn1 (stereo not given)	M1 antag 88
C=CCn1c(SCC(=O)NCCc2ccccc2)nnc1C1CC1	none
O=C(CN(Cc1ccccc1)S(=O)(=O)c1ccc(F)cc1)NCc1cccnc1	none
Cc1ccc(Cn2nc(C)c(NC(=O)CCCn3nc(C)c([N+](=O)[O-])c3C)c2C)cc1	none
Cc1occc1C(=O)N1CCC2(CCCN(Cc3ccc(F)c(F)c3)C2)C1 (stereo not given)	M1 antag 65
CC(C)NC(=O)c1csc([C@@H]2O[C@H](CO)[C@H](O)[C@H](O)[C@H]2O)n1	none
COc1ccccc1Cc1c(-c2ccc(Cl)cc2)nc2ccc(Br)cn12	none
CCN(CC)CCOC(=O)C1(c2ccccc2)CCOCC1	none
Cc1cccc(C(=O)NNC(=S)NC(=O)c2ccccc2)c1	CHRM1 agonist 97, M5 ag 57
CCN(CC)CCOC(=O)c1ccc(NC(=O)c2ccc(Cl)c(S(=O)(=O)N3CCCCCC3)c2)cc1	M5 antag 36.6, M1 antag 97.8
CN(c1ccccc1)S(=O)(=O)c1cccc(NC(=O)CCNC(=O)c2ccco2)c1	none
CCOC(=O)N1CCC(NCCNC(=O)c2ccc(F)cc2)CC1	CHRM1 agonist 63, M1 antag 68
Cc1ccc(S(=O)(=O)N2C[C@@H]3CCCC[C@@H]3[C@@H](C)[C@H]2c2cn(Cc3ccccc3)c3ncccc23)cc1	M1 PAM 29
C(=C\c1ccccc1)/CN1CCN(Cc2nc(Cc3ccccc3)no2)CC1	M1 antag 43
CC(C)(C)OC(=O)[C@H](Cc1ccccc1)NC(=O)c1[nH]cnc1C(=O)Nc1ccccc1F	none
CCC1CCCCN1CCCNC(=O)c1ccc2c(c1)N(Cc1c(F)cccc1Cl)C(=O)CS2 (stereo not given)	M5 antag 76, M1 antag 100
C[n+]1ccccc1/C=C/c1cc(Br)ccc1O	M5 antag 34
COc1ccc(/C=C2/SC(=S)N(Cc3ccccc3)C2=O)cc1O	none
Cc1cc(C)nc(/N=C(\N)Nc2ccc(CC(=O)OC(C)C)cc2)n1	M5 antag 42, M1 antag 59, M5 ag 31
CCOC1=C2CN(S(=O)(=O)c3ccc(C)cc3)[C@@H](c3cccs3)C[C@H]2[C@H]2C(=O)N(c3ccccc3)C(=O)[C@H]2C1	none
c1ccn2cc(C34CC5CC(CC(C5)C3)C4)nc2c1	M1 antag 54
COc1ccc(NC(=O)C2(C)Cc3c(-c4ccc(N(C)C)cc4)ccnc3O2)cc1 (stereo not given)	none
Cc1ccc2c(c1)C(=O)C(=O)N2Cc1ccc(F)cc1	none
COc1ccccc1Cn1c(C)nc2ccccc21	none
CC(NC(=O)COc1ccccc1)C(=O)NCc1ccc(S(N)(=O)=O)cc1 (stereo not given)	M1 PAM 27
CCOC(=O)N1CCC(NCCNC(=O)c2cccc(F)c2)CC1	CHRM1 agonist 66, M1 antag 64
OC(c1cccc(OCc2ccccc2)c1)c1nnc(-c2ccccc2)o1 (stereo not given)	M5 antag 28
Cc1cc(C)nc(NCCCc2ccccc2)n1	none
CC(C)(C)C1c2[nH]c3ccccc3c2CCN1CCCn1cccn1 (stereo not given)	none
Cn1c(=O)n(C)c2cc([N+](=O)[O-])c(N3CCN(S(=O)(=O)c4ccc5ccccc5c4)CC3)cc21	none
NC(=O)C(CCCCN1CCCCC1)(c1ccccc1)c1ccccc1	M1 antag 83
COC(=O)/C=C1\OCc2ccc(C)cc21	M5 PAM 19 (no result: CHRM1 agonist, M1 PAM, M1 antag)
c1coc(-c2cc3nc(NC4CCCCC4)ccn3n2)c1	none
COc1ccc(C(CNC(=O)C(C)Oc2ccc(Br)cc2)N2CCOCC2)cc1 (stereo not given)	none
O=Nc1c(O)n(Cc2cccc(C(F)(F)F)c2)c2ccccc12	CHRM1 agonist 19
Fc1ccc(C[n+]2csc3ccccc32)cc1	M5 antag 43, M5 ag 46
COc1cccc(C2SCC(=O)N2c2ccc(Br)cc2)c1OC (stereo not given)	M5 antag 35, M1 antag 74
O=c1ccc2cc(O)c(O)cc2o1	M5 ag 25
C/C(=N\n1c(C)nc2ccccc2c1=O)c1ccc(C)o1	M1 PAM 28
CCc1nc2c(OCCOc3ccccc3)cccn2c1N(C)C(=O)c1ccc(C)cc1	M1 antag 44
C=CCN1[C@H](COCc2ccccc2)C=CS1(=O)=O	none
Cc1ccc(-c2nc3cccnc3o2)cc1NC(=O)COc1ccc(C(C)(C)C)cc1	M5 antag 27.3
Cc1ccc(-c2cc(C(=O)N3CCN(c4ccccc4O)CC3)c3ccccc3n2)o1	M1 antag 42
O=C(CNC(=O)C12CC3CC(CC(C3)C1)C2)N1CCCC(C(F)(F)F)C1 (stereo not given)	none
Cc1ccc(-c2ccc(CN3C(C(C)C)C(=O)N(Cc4cn(Cc5ccco5)nn4)CCS3(=O)=O)cc2)cc1 (stereo not given)	none
CCN1C(=C(C#N)C#N)C=Cc2cc(C)ccc21	none
CCOC(=O)CN1C(=O)Nc2ccc(Br)cc2C1c1ccccc1 (stereo not given)	M1 antag 50
O=C(NCc1ccccc1)C(CCc1ccccc1)n1c(=O)c(-c2ccccc2)nc2ccccc21 (stereo not given)	M5 PAM 20 (no result: CHRM1 agonist, M1 PAM, M1 antag)
Cc1ccc(C(=O)Nc2cccc(-c3ccc(N4CCOCC4)nn3)c2)cc1C	none
COC(=O)c1ccc(NC(=S)NCCc2ccccc2C)cc1	none
CN1CCN(c2ncnc3c2ncn3[C@H]2CN(Cc3ccncc3)C[C@@H](CO)O2)CC1	none
CCCN(CCC)CCCNC(=O)c1ccc2c(c1)N(CC)C(=O)c1ccccc1S2=O (stereo not given)	M1 antag 44
